The array DNA melting data of Ke et al. (doi:10.1101/2024.01.08.574731)

Assays:
[1] = folding enthalpy; higher = less favourable; fluorescence melt of hairpins on a sequencing array, two-state fit; conditions: sodium 0.088 M
Method in brief: (§1)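 On a sequenced MiSeq flow cell, library hairpins with annealed Cy3 and quencher oligos were imaged for Cy3 fluorescence in 2.5 °C steps up to 60 °C, in 50 mM Na-HEPES pH 8.0, 25 mM NaCl. Normalisation used pre-quench Cy3 and control constructs. Bootstrapped two-state fits gave melting temperature and folding enthalpy, combined by inverse variance across four replicates and with fitted temperatures raised by 9.35 °C to match UV melts.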

[2] = melting temperature; fluorescence melt of hairpins on a sequencing array, two-state fit, raised by 9.35 °C to match UV melts; conditions: sodium 0.088 M
Method in brief: as §1

GCAAGGCGAAAGCGTGGC ((.(.((....)).).))
folding enthalpy [1]: -20.2 kcal/mol
Tm [2]: 46.9 °C

GCAAGGGGAAACCCTTGC (((((((....)))))))
folding enthalpy [1]: -38.3 kcal/mol
Tm [2]: 68.3 °C

GCAAGGTCGAAAGACTGC (((..(((....))))))
folding enthalpy [1]: -19.1 kcal/mol
Tm [2]: 40.5 °C

GCAAGTCGAAAGACGTGC (((.(((....))).)))
folding enthalpy [1]: -39.8 kcal/mol
Tm [2]: 55.8 °C

GCAATAACGAAAGTTTGC (((..(((....))))))
folding enthalpy [1]: -26 kcal/mol
Tm [2]: 41.3 °C

GCAATACCGAAAGGTTGC (((..(((....))))))
folding enthalpy [1]: -21.6 kcal/mol
Tm [2]: 45.5 °C

GCAATACGAAAGTAGTGC (((.(((....))).)))
folding enthalpy [1]: -43.8 kcal/mol
Tm [2]: 54.7 °C

GCAATAGAAATATTGC ((((((....))))))
folding enthalpy [1]: -26.5 kcal/mol
Tm [2]: 46.4 °C

GCAATCCGAAAGGAATGC (((.(((....))).)))
folding enthalpy [1]: -34.5 kcal/mol
Tm [2]: 54.5 °C

GCAATCGAAAGATGCTGC ((((((....)))..)))
folding enthalpy [1]: -28.2 kcal/mol
Tm [2]: 51.1 °C

GCAATCGGAAACGATCGC ((.((((....)))).))
folding enthalpy [1]: -36.4 kcal/mol
Tm [2]: 47.2 °C

GCAATCGGAAACGGTTGC ((((.((....)).))))
folding enthalpy [1]: -43.8 kcal/mol
Tm [2]: 55.8 °C

GCAATGAAAATTGC (((((....)))))
folding enthalpy [1]: -22.7 kcal/mol
Tm [2]: 50.7 °C

GCAATGCGAAAGCAACGC ((..(((....)))..))
folding enthalpy [1]: -14.4 kcal/mol
Tm [2]: 40.2 °C

GCAATGCGAAAGCACTGC (((.(((....))).)))
folding enthalpy [1]: -36.8 kcal/mol
Tm [2]: 51.6 °C

GCAATGCGAAAGCAGCGC ((..(((....)))..))
folding enthalpy [1]: -18.8 kcal/mol
Tm [2]: 55.9 °C

GCAATGCGAAAGCATAGC ((.((((....)))).))
folding enthalpy [1]: -18.6 kcal/mol
Tm [2]: 57.8 °C

GCAATGCGAAAGCCATGC (((..((....))..)))
folding enthalpy [1]: -18.3 kcal/mol
Tm [2]: 37.8 °C

GCAATGCGAAAGCGTAGC ((.(.((....)).).))
folding enthalpy [1]: -15.8 kcal/mol
Tm [2]: 42.7 °C

GCAATTGAAAAATTGC ((((((....))))))
folding enthalpy [1]: -32 kcal/mol
Tm [2]: 53.4 °C

GCAATTGGAAACAACTGC (((.(((....))).)))
folding enthalpy [1]: -26.6 kcal/mol
Tm [2]: 34.8 °C

GCAATTGGAAACAATCGC ((.((((....)))).))
folding enthalpy [1]: -27.4 kcal/mol
Tm [2]: 38.8 °C

GCACAAGGAAACTCGTGC ((((.((....)).))))
folding enthalpy [1]: -31.4 kcal/mol
Tm [2]: 43.8 °C

GCACACCGAAAGGTTGC (((.(((....))))))
folding enthalpy [1]: -28.6 kcal/mol
Tm [2]: 53.6 °C

GCACACCGAAAGGTTTGC (((.(((....))).)))
folding enthalpy [1]: -40.7 kcal/mol
Tm [2]: 52.3 °C

GCACACGAAAGTGAATGC ((((((....)))..)))
folding enthalpy [1]: -23.9 kcal/mol
Tm [2]: 42.8 °C

GCACACGAAAGTGCGTGC ((((((....)))..)))
folding enthalpy [1]: -17 kcal/mol
Tm [2]: 52.1 °C

GCACACGAAAGTGGTGC ((((((....))).)))
folding enthalpy [1]: -33 kcal/mol
Tm [2]: 59.6 °C

GCACACGAAAGTGTGTGC ((((((....)))..)))
folding enthalpy [1]: -18.9 kcal/mol
Tm [2]: 68.2 °C

GCACACGGAAACGTACGC ((..(((....)))..))
folding enthalpy [1]: -25.2 kcal/mol
Tm [2]: 35.6 °C

GCACAGCGAAAGCACTGC (((..((....))..)))
folding enthalpy [1]: -11.7 kcal/mol
Tm [2]: 35.8 °C

GCACAGCGAAAGCCCTGC (((..((....))..)))
folding enthalpy [1]: -8.82 kcal/mol
Tm [2]: 32.1 °C

GCACAGCGAAAGCTTTGC (((.(((....))).)))
folding enthalpy [1]: -41.2 kcal/mol
Tm [2]: 51.8 °C

GCACAGGGAAACCTGTAC (.(((((....))))).)
folding enthalpy [1]: -12.6 kcal/mol
Tm [2]: 40.3 °C

GCACATGGAAACATATGC (((.(((....))).)))
folding enthalpy [1]: -26 kcal/mol
Tm [2]: 36 °C

GCACATTCGAAAGAATGC (((..(((....))))))
folding enthalpy [1]: -13.8 kcal/mol
Tm [2]: 33 °C

GCACCAGGAAACTAGTGC ((((.((....)).))))
folding enthalpy [1]: -29.2 kcal/mol
Tm [2]: 40.2 °C

GCACCCCCGAAAGGGTGC (((..(((....))))))
folding enthalpy [1]: -30.6 kcal/mol
Tm [2]: 66.6 °C

GCACCCCGAAAGGGATGC (((.(((....))).)))
folding enthalpy [1]: -40.6 kcal/mol
Tm [2]: 57.5 °C

GCACCCGAAAGGGAGTGC ((((((....)))..)))
folding enthalpy [1]: -38.3 kcal/mol
Tm [2]: 54 °C

GCACCCGAAAGGGATGC ((((((....))).)))
folding enthalpy [1]: -28.7 kcal/mol
Tm [2]: 60.5 °C

GCACCCGAAAGGGCTGC ((((((....))).)))
folding enthalpy [1]: -31.4 kcal/mol
Tm [2]: 55.2 °C

GCACCCGAAAGGGGTTGC ((((((....)))..)))
folding enthalpy [1]: -15.4 kcal/mol
Tm [2]: 52.3 °C

GCACCCGGAAACGGGCGC ((.((((....)))).))
folding enthalpy [1]: -38 kcal/mol
Tm [2]: 61.5 °C

GCACCGCGAAAGCAATGC (((..((....))..)))
folding enthalpy [1]: -8.2 kcal/mol
Tm [2]: 27.3 °C

GCACCGCGAAAGCAGGGC ((.(.((....)).).))
folding enthalpy [1]: -16 kcal/mol
Tm [2]: 57.5 °C

GCACCGCGAAAGCCCTGC (((..((....))..)))
folding enthalpy [1]: -7.23 kcal/mol
Tm [2]: 28.2 °C

GCACCGCGAAAGCCGCGC ((.(.((....)).).))
folding enthalpy [1]: -16.8 kcal/mol
Tm [2]: 41.4 °C

GCACCGCGAAAGCTCTGC (((..((....))..)))
folding enthalpy [1]: -10.9 kcal/mol
Tm [2]: 27.4 °C

GCACCGCGAAAGCTGCGC ((.(.((....)).).))
folding enthalpy [1]: -24.4 kcal/mol
Tm [2]: 47.4 °C

GCACCGGGAAACCGGTAC (.(((((....))))).)
folding enthalpy [1]: -14.8 kcal/mol
Tm [2]: 41 °C

GCACCTCGAAAGAGATGC (((.(((....))).)))
folding enthalpy [1]: -40.3 kcal/mol
Tm [2]: 50.6 °C

GCACCTCGAAAGAGCTGC (((.(((....))).)))
folding enthalpy [1]: -25.5 kcal/mol
Tm [2]: 42.2 °C

GCACCTGGAAACAAGTGC ((((.((....)).))))
folding enthalpy [1]: -27.4 kcal/mol
Tm [2]: 41.1 °C

GCACCTGGAAACAGATGC (((.(((....))).)))
folding enthalpy [1]: -28.4 kcal/mol
Tm [2]: 44 °C

GCACCTGGAAACAGGCGC ((.((((....)))).))
folding enthalpy [1]: -46.8 kcal/mol
Tm [2]: 53.5 °C

GCACGCGAAAGCGAGTGC ((((((....)))..)))
folding enthalpy [1]: -21.1 kcal/mol
Tm [2]: 59.5 °C

GCACGCGAAAGCGGATGC ((((((....)))..)))
folding enthalpy [1]: -15 kcal/mol
Tm [2]: 54.9 °C

GCACGCGAAAGCGGCTGC ((((((....)))..)))
folding enthalpy [1]: -14.7 kcal/mol
Tm [2]: 65.4 °C

GCACGCGAAAGCGTATGC ((((((....)))..)))
folding enthalpy [1]: -13.3 kcal/mol
Tm [2]: 50.9 °C

GCACGGACGAAAGTCTGC (((..(((....))))))
folding enthalpy [1]: -12.9 kcal/mol
Tm [2]: 42.5 °C

GCACGGCGAAAGCCCAGC ((..(((....)))..))
folding enthalpy [1]: -12.2 kcal/mol
Tm [2]: 38.4 °C

GCACGGCGAAAGCCTCGC ((..(((....)))..))
folding enthalpy [1]: -16.5 kcal/mol
Tm [2]: 42 °C

GCACGGCGAAAGCGGCGC ((.(.((....)).).))
folding enthalpy [1]: -24.1 kcal/mol
Tm [2]: 57 °C

GCACGGCGAAAGCGGGGC ((.(.((....)).).))
folding enthalpy [1]: -31.5 kcal/mol
Tm [2]: 64.9 °C

GCACGGCGAAAGCGTTGC (((..((....))..)))
folding enthalpy [1]: -18.5 kcal/mol
Tm [2]: 49.3 °C

GCACGTCGAAAGACATGC (((.(((....))).)))
folding enthalpy [1]: -31.7 kcal/mol
Tm [2]: 52.7 °C

GCACGTGGAAACGCGTGC (((((.(....).)))))
folding enthalpy [1]: -45.1 kcal/mol
Tm [2]: 64.6 °C

GCACGTTCGAAAGAATGC (((..(((....))))))
folding enthalpy [1]: -16.9 kcal/mol
Tm [2]: 29.6 °C

GCACTAGAAATAGTGC ((((((....))))))
folding enthalpy [1]: -33.6 kcal/mol
Tm [2]: 55.4 °C

GCACTAGCGAAAGCTTGC (((..(((....))))))
folding enthalpy [1]: -12.6 kcal/mol
Tm [2]: 38.6 °C

GCACTAGGAAACCAGTGC (((((.(....).)))))
folding enthalpy [1]: -34.1 kcal/mol
Tm [2]: 48.3 °C

GCACTAGGAAACTGGTGC ((((.((....)).))))
folding enthalpy [1]: -34.5 kcal/mol
Tm [2]: 52.9 °C

GCACTCGAAAGAGAATGC ((((((....)))..)))
folding enthalpy [1]: -24.6 kcal/mol
Tm [2]: 35.1 °C

GCACTCGAAAGAGCATGC ((((((....)))..)))
folding enthalpy [1]: -14.4 kcal/mol
Tm [2]: 35.2 °C

GCACTCGAAAGAGGCTGC ((((((....)))..)))
folding enthalpy [1]: -19.6 kcal/mol
Tm [2]: 53 °C

GCACTCGAAAGAGTATGC ((((((....)))..)))
folding enthalpy [1]: -16.2 kcal/mol
Tm [2]: 42.1 °C

GCACTCGGAAACAAGTGC (((((.(....).)))))
folding enthalpy [1]: -29.3 kcal/mol
Tm [2]: 46.3 °C

GCACTCGGAAACGAGCGC ((.((((....)))).))
folding enthalpy [1]: -38.9 kcal/mol
Tm [2]: 55.2 °C

GCACTGACGAAAGTCTGC (((..(((....))))))
folding enthalpy [1]: -14.3 kcal/mol
Tm [2]: 38.1 °C

GCACTGCCGAAAGGCTGC (((..(((....))))))
folding enthalpy [1]: -13.4 kcal/mol
Tm [2]: 44.5 °C

GCACTGCGAAAGCAAAGC ((..(((....)))..))
folding enthalpy [1]: -13.2 kcal/mol
Tm [2]: 37.1 °C

GCACTGCGAAAGCAGAGC ((.((((....)))).))
folding enthalpy [1]: -20.7 kcal/mol
Tm [2]: 65.9 °C

GCACTGCGAAAGCCCTGC (((..((....))..)))
folding enthalpy [1]: -12.5 kcal/mol
Tm [2]: 28.8 °C

GCACTGCGAAAGCCGCGC ((.(.((....)).).))
folding enthalpy [1]: -21 kcal/mol
Tm [2]: 45.4 °C

GCACTGGGAAACCAATGC (((.(((....))).)))
folding enthalpy [1]: -30.1 kcal/mol
Tm [2]: 40.3 °C

GCACTGGGAAACCAGCAC (..((((....))))..)
folding enthalpy [1]: -10.1 kcal/mol
Tm [2]: 27.3 °C

GCACTTCGAAAGAAATGC (((.(((....))).)))
folding enthalpy [1]: -31.3 kcal/mol
Tm [2]: 42.3 °C

GCACTTCGAAAGAACTGC (((.(((....))).)))
folding enthalpy [1]: -22.1 kcal/mol
Tm [2]: 34.4 °C

GCACTTGGAAACAAGCGC ((.((((....)))).))
folding enthalpy [1]: -45 kcal/mol
Tm [2]: 49.5 °C

GCACTTGGAAACAAGTGC (((((((....)))))))
folding enthalpy [1]: -34.6 kcal/mol
Tm [2]: 67.7 °C
